ChEMBL document CHEMBL1132240, “Design and synthesis of modified quinolones as antitumoral acridones” (J Med Chem, 1999)

Assays:
[1] = species on record: Homo sapiens; assay: Relative cytotoxicity against Human bone marrow samples; Value is in range, activity expressed as IC50; format: functional
Summary of the method: (§1)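 Second-stage assay on HL-60 (5 × 10^4/well) and soybean-agglutinin-negative mononuclear marrow cells (5 × 10^5/well) from six healthy donors. Four wells per concentration, 48 h at 37 °C, then [125I]iododeoxyuridine plus fluorodeoxyuridine for 18 h. Inhibition from fractional uptake decrease; IC50/IC90 by median-effect equation. Ranges are antilog(mean log ± 2SD); ratios use mean antilogs.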

[2] = system: CHO; assay: Cytotoxic activity against solid tumor, CHO (Chinese hamster ovaric carcinoma) Concentration of agent required to reduce cell viability by 50%; format: functional, cell-based; settings: Cricetulus griseus
Summary of the method: (§2)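 Modified MTT assay. Cells seeded per well with graded drug: CHO 2.5 × 10^3, B16 5 × 10^3, P388 and LLC 10^4, HL-60 and LoVo 5 × 10^4. After 68 h, MTT (2.5 mg/mL) added for 4 h at 37 °C. Formazan dissolved in DMSO and A550 read. Inhibition taken as fractional A550 decrease vs control. IC50/IC90 from Chou's median-effect equation.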

[3] = Ratio of antilog(mean log IC90 in bone marrow sample) and antolog(mean log IC90) in HL-60); format: functional; summary of the method: as §1
[4] = system: Lewis lung carcinoma cell line; assay: Cytotoxic activity against solid tumor LLC(Lewis lung carcinoma), concentration of agent required to reduce cell viability by 50%; format: functional, cell-based; settings: Mus musculus; summary of the method: as §2
[5] = Ratio of antilog(mean log IC50 in bone marrow sample) and antolog(mean log IC90) in HL-60); format: functional; summary of the method: as §1
[6] = system: P388; assay: Cytotoxic activity Murine Lymphocytic Leukemia P388 Concentration of agent required to reduce cell viability by 90%; format: functional; settings: Mus musculus; summary of the method: as §2
[7] = species on record: Homo sapiens; assay: Relative cytotoxicity against Human bone marrow samples; Value is in range, activity expressed as IC90; format: functional; summary of the method: as §1
[8] = system: HL-60; assay: Relative cytotoxicity against Human promyelocytic Leukemia(HL-60) cells; Value is in range, activity expressed as IC50; format: functional, cell-based; summary of the method: as §1
[9] = system: HL-60; assay: Cytotoxic activity against Human promyelocytic Leukemia HL-60 Concentration of agent required to reduce cell viability by 50%; format: functional, cell-based; summary of the method: as §2
[10] = system: B16; assay: Cytotoxic activity against solid tumor, B16 (murine melanoma) Concentration of agent required to reduce cell viability by 50%; format: functional, cell-based; settings: Mus musculus; summary of the method: as §2
[11] = system: LoVo; assay: Cytotoxic activity against solid tumor, LoVo, (human colon adenocarcinoma) Concentration of agent required to reduce cell viability by 50%; format: functional, cell-based; summary of the method: as §2
[12] = system: LoVo; assay: Cytotoxic activity against solid tumor, LoVo, (human colon adenocarcinoma) Concentration of agent required to reduce cell viability by 90%; format: functional; summary of the method: as §2
[13] = system: B16; assay: Cytotoxic activity against solid tumor, B16 (murine melanoma) Concentration of agent required to reduce cell viability by 90%; format: functional; settings: Mus musculus; summary of the method: as §2
[14] = Ratio of antilog(mean log IC50 in bone marrow sample) and antolog(mean log IC50) in HL-60); format: functional; summary of the method: as §1
[15] = system: HL-60; assay: Relative cytotoxicity against Human promyelocytic Leukemia(HL-60) cells; Value is in range, activity expressed as IC90; format: functional; summary of the method: as §1
[16] = system: P388; assay: Cytotoxic activity against Murine Lymphocytic Leukemia P388 Concentration of agent required to reduce cell viability by 50%; format: functional, cell-based; settings: Mus musculus; summary of the method: as §2
[17] = system: CHO; assay: Cytotoxic activity against solid tumor, CHO (Chinese hamster ovaric carcinoma) Concentration of agent required to reduce cell viability by 90%; format: functional; settings: Cricetulus griseus; summary of the method: as §2
[18] = system: Lewis lung carcinoma cell line; assay: Cytotoxic activity against solid tumor LLC(Lewis lung carcinoma), concentration of agent required to reduce cell viability by 90%; format: functional; settings: Mus musculus; summary of the method: as §2
[19] = system: HL-60; assay: Cytotoxic activity against Human promyelocytic Leukemia HL-60 Concentration of agent required to reduce cell viability by 90%; format: functional; summary of the method: as §2
[20] = system: LoVo; assay: Cytotoxic activity against solid tumor, LoVo, (human colon adenocarcinoma) concentration of agent required to reduce cell viability by 90%; format: functional; summary of the method: as §2
[21] = species on record: Homo sapiens; assay: Relative cytotoxicity against human bone marrow samples; format: functional; summary of the method: as §1
[22] = Ratio of cytotoxicity of compound towards bone marrow sample and to that of HL-60 was determined as IC50BM/IC90HL; format: functional; summary of the method: as §1
[23] = system: P388; assay: Cytotoxic activity against murine lymphocytic leukemia P388 concentration of agent required to reduce cell viability by 50%; format: functional, cell-based; settings: Mus musculus; summary of the method: as §2
[24] = system: CHO; assay: Cytotoxic activity against solid tumor, CHO (Chinese hamster ovaric carcinoma) concentration of agent required to reduce cell viability by 90%; format: functional; settings: Cricetulus griseus; summary of the method: as §2
[25] = system: HL-60; assay: (§3) Relative cytotoxicity against human promyelocytic leukemia(HL-60) cells; format: functional; summary of the method: as §1
[26] = system: B16; assay: Cytotoxic activity against solid tumor, B16 (murine melanoma) concentration of agent required to reduce cell viability by 50%; format: functional, cell-based; settings: Mus musculus; summary of the method: as §2
[27] = system: HL-60; assay: Cytotoxic activity against human promyelocytic leukemia HL-60 concentration of agent required to reduce cell viability by 50%; format: functional, cell-based; summary of the method: as §2
[28] = system: HL-60; assay: Cytotoxic activity against human promyelocytic leukemia HL-60 concentration of agent required to reduce cell viability by 90%; format: functional; summary of the method: as §2
[29] = system: P388; assay: Cytotoxic activity against murine lymphocytic leukemia P388 concentration of agent required to reduce cell viability by 90%; format: functional; settings: Mus musculus; summary of the method: as §2
[30] = Ratio of cytotoxicity of compound towards bone marrow sample and to that of HL-60 was determined as IC50BM/IC50HL; format: functional; summary of the method: as §1
[31] = system: HL-60; assay: as §3; format: functional, cell-based; summary of the method: as §1
[32] = Ratio of cytotoxicity of compound towards bone marrow sample and to that of HL-60 was determined as IC90BM/IC90HL; format: functional; summary of the method: as §1
[33] = system: LoVo; assay: Cytotoxic activity against solid tumor, LoVo, (human colon adenocarcinoma) concentration of agent required to reduce cell viability by 50%; format: functional, cell-based; summary of the method: as §2

CCn1c2cc(Cl)c(N)cc2c(=O)c2c(O)cc(O)cc21
IC50 [1]: 7.08 µM
IC50 [2]: 5.8 µM
Ratio [3]: 0.5
IC50 [4]: 16 µM
Ratio [5]: 0.1
IC90 [6]: 13 µM
IC90 [7]: 74.1 µM
IC50 [8]: 17 µM
IC50 [9]: 13 µM
IC50 [10]: 2.8 µM
IC50 [11]: 15 µM
IC90 [12]: > 100 µM
IC90 [13]: 28 µM
Ratio [14]: 0.6
IC90 [15]: 97.5 µM
IC50 [16]: 1.6 µM
IC90 [17]: 71 µM
IC90 [18]: > 100 µM
IC90 [19]: 74 µM

CCn1c2cc(N3CC(C)NC(C)C3)c(N)cc2c(=O)c2c(O)cc(O)cc21 (stereo not given)
IC50 [2]: 12 µM
IC50 [4]: 29 µM
IC90 [6]: 18 µM
IC50 [9]: 21 µM
IC50 [10]: 22 µM
IC50 [11]: 21 µM
IC90 [12]: 37 µM
IC90 [13]: 32 µM
IC50 [16]: 6.2 µM
IC90 [17]: 38 µM
IC90 [18]: 43 µM
IC90 [19]: 32 µM

CCn1c2cc(Cl)ccc2c(=O)c2c(O)cc(O)cc21
IC90 [6]: > 100 µM
IC50 [9]: > 100 µM
IC50 [16]: > 100 µM
IC90 [19]: > 100 µM

CCn1c2cc(N3CCN(C)CC3)c(N)cc2c(=O)c2c(O)cc(OC)cc21
IC50 [2]: 6 µM
IC50 [4]: 9.3 µM
IC90 [20]: 15 µM
IC50 [21]: 10.7 µM
IC90 [21]: 89.1 µM
Ratio [22]: 0.4
IC50 [23]: 2.9 µM
IC90 [24]: 11 µM
IC90 [25]: 22.9 µM
IC50 [26]: 8.6 µM
IC50 [27]: 17 µM
IC90 [28]: 24 µM
IC90 [13]: 12 µM
IC90 [18]: 11 µM
IC90 [29]: 8.9 µM
Ratio [30]: 0.4
IC50 [31]: 19.1 µM
Ratio [32]: 2.7
IC50 [33]: 10 µM

CCn1c2cc(N3CCN(C)CC3)c(N)cc2c(=O)c2c(OC)cc(OC)cc21
IC50 [23]: 16 µM
IC50 [27]: 61 µM
IC90 [28]: 99 µM
IC90 [29]: 26 µM

CCn1c2cc(N3CCC(O)CC3)c(N)cc2c(=O)c2c(O)cc(O)cc21
IC50 [1]: 1.8 µM
IC50 [2]: 9.9 µM
Ratio [3]: 1.5
Ratio [5]: 0.2
IC90 [6]: 9.4 µM
IC90 [7]: 15.9 µM
IC50 [8]: 6.64 µM
IC50 [9]: 5.4 µM
IC50 [10]: 26 µM
IC90 [13]: > 50 µM
Ratio [14]: 0.4
IC90 [15]: 11.7 µM
IC50 [16]: 3.4 µM
IC90 [17]: 38 µM
IC90 [19]: 9.2 µM

COc1cc(O)c2c(=O)c3cc(N)c(N4CCN(C)CC4)cc3n(C)c2c1
IC50 [23]: 3.4 µM
IC50 [27]: 23 µM
IC90 [28]: 33 µM
IC90 [29]: 6.8 µM

CN1CCN(c2cc3c(cc2N)c(=O)c2c(O)cc(O)cc2n3C)CC1
IC90 [6]: 11 µM
IC50 [9]: 24 µM
IC50 [16]: 7.2 µM
IC90 [19]: 39 µM

CCN(CC)CCn1c2cc(NC)c(N)cc2c(=O)c2c(O)cc(O)cc21
IC50 [2]: 8.2 µM
IC50 [4]: 23 µM
IC90 [6]: 7 µM
IC50 [9]: 9.7 µM
IC50 [10]: 3.8 µM
IC50 [11]: 26 µM
IC90 [12]: 44 µM
IC90 [13]: 24 µM
IC50 [16]: 3.9 µM
IC90 [17]: 36 µM
IC90 [18]: 64 µM
IC90 [19]: 27 µM

CCN(CC)CCn1c2cc(O)c(N)cc2c(=O)c2c(O)cc(O)cc21
IC90 [6]: 56 µM
IC50 [9]: > 100 µM
IC50 [16]: 26 µM
IC90 [19]: > 100 µM

CN1CCN(c2cc3nc4cc(O)cc(O)c4c(O)c3cc2N)CC1
IC90 [6]: > 100 µM
IC50 [9]: > 100 µM
IC50 [16]: 57 µM
IC90 [19]: > 100 µM

CCN(CC)CCn1c2cc(N3CCCC3)c(N)cc2c(=O)c2c(O)cc(O)cc21
IC90 [6]: 21 µM
IC50 [9]: 96 µM
IC50 [16]: 9.7 µM
IC90 [19]: > 100 µM
